Measured values from ChEMBL document CHEMBL1141315, “Structures and radical-scavenging activities of phenolic constituents from the bark of Picea jezoensis var. jezoensis” (J Nat Prod, 2007).

How the values were obtained:
[1] = tested on: Radical scavenging activity; assay: Antioxidant activity assessed as DPPH radical scavenging activity; type: functional
In short: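 Test sample in EtOH mixed with 0.1 M HOAc–NaOAc buffer (pH 5.5) and DPPH in EtOH (800 µM stock). Reacted 30 min at room temperature in microplate wells; absorbance read at 517 nm. Value reported as SC50 (50% scavenging concentration).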

[2] = Antioxidant activity assessed as superoxide anion radical scavenging activity; type: functional
In short: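 Superoxide generated by xanthine–xanthine oxidase in 0.05 M Na2CO3 (pH 10.2) with xanthine, EDTA, BSA and nitroblue tetrazolium (stocks 3 mM, 3 mM, 1.5 mg/mL, 0.75 mM); reaction started with xanthine oxidase (0.1 mg/mL stock). Incubated 20 min at 25 °C, stopped with CuCl2, absorbance at 560 nm; IC50 reported.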

SMILES | SC50 [1] | IC50 [2]
O=C1C=C2O[C@H](c3ccc(O)c(O)c3)[C@@H](O)[C@@H]3c4c(O)cc(O)cc4[C@H](C23)[C@H](c2ccc(O)c(O)c2)C1 (stereo partly specified) | 3.83 µM | 
O=C1c2c(O)cc(O)cc2O[C@H](c2ccc(O)c(O)c2)[C@H]1O [(+)-TAXIFOLIN] | 10.4 µM | 1410 nM
Oc1cc(O)c2c(c1)O[C@H](c1ccc(O)c(O)c1)[C@@H](O)C2 [CIANIDANOL] | 11.4 µM | 2310 nM
O=C(O)/C=C/c1ccc(O)cc1 [COUMARIC ACID] | 117 µM | 104000 nM
COc1cc([C@@H]2Oc3c(OC)cc(CCCO)cc3[C@H]2CO)ccc1O [DIHYDRODEHYDRODICONIFERYL ALCOHOL] | 69.1 µM | 344000 nM
O=C(O)c1cc(O)c(O)c(O)c1 [GALLIC ACID] | 8.08 µM | 530 nM
COc1cc([C@H]2c3cc(O)c(OC)cc3C[C@@H](CO)[C@@H]2CO)ccc1O [ISOLARICIRESINOL] | 13.7 µM | 70700 nM
Oc1cc(O)cc([C@@H]2c3c(cc(O)c4c3O[C@H](c3ccc(O)c(O)c3)[C@@H](O)C4)O[C@H]2c2ccc(O)c(O)c2)c1 [JEZONOCINOL A] | 9.92 µM | 2030 nM
Oc1cc(O)cc([C@H]2c3c(cc(O)c4c3O[C@H](c3ccc(O)c(O)c3)[C@@H](O)C4)O[C@@H]2c2ccc(O)c(O)c2)c1 [JEZONOCINOL B] | 11.8 µM | 1800 nM
O=Cc1ccc(O)c(O)c1 [PROTOCATECHUALDEHYDE] | 12.2 µM | 25300 nM
O=C(O)c1ccc(O)c(O)c1 [PROTOCATECHUIC ACID] | 17.3 µM | 3310 nM
